For nine compounds, inhibition of growth, MBC and Activity results are on record in ChEMBL document CHEMBL3421541, “Benzaldehyde Schiff bases regulation to the metabolism, hemolysis, and virulence genes expression in vitro and their structure-microbicidal activity relationship” (2015).

Converted amounts (≈) assume the structure as drawn. The source made the active and inactive calls.

The test system of test [1] is Escherichia coli. Kind of test: Antibacterial activity against Escherichia coli assessed as growth inhibition at 100 umol/L after 8 hrs by ELISA plate reader analysis relative to control. Format: functional. The conditions noted are these: read-out: GI. In outline: (§1)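 Bacteria were seeded at 1×10^5 CFU/mL in LB, and compound was added to 100 µmol/L final. Compounds came from DMSO stock, with DMSO ≤1% (v/v) final. Cultures were shaken at 37 °C for 8 h and read at OD450. Inhibition % = (OD vehicle control − OD sample)/OD vehicle control × 100. Values are the mean of three independent experiments.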

The test system of test [2] is Escherichia coli. Kind of test: Antibacterial activity against Escherichia coli assessed as lowest concentration required to reduce growth by 1% after 8 hrs by ELISA plate reader analysis relative to control. Format: functional. The gist of the method:
(§2)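 MBC was found by broth microdilution. Inocula of 1×10^5 CFU/mL in LB were shaken at 37 °C with a series of compound concentrations, then read at OD450. MBC was defined as the lowest concentration reducing growth by 1% versus the inoculum control. Three independent experiments were run.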

Test [3] deals with Escherichia coli. Description: Downregulation of IroD gene expression in Escherichia coli at 50 umol/L after 8 hrs by semi-quantitative RT-PCR analysis relative to control. The format is functional, organism-based. The gist of the method: (§3)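 E. coli at 2×10^7 CFU/mL in LB was exposed to 50 µmol/L compound, or LB alone, for 8 h at 37 °C. Total RNA was then analysed by TaqMan real-time RT-PCR or semi-quantitative RT-PCR. Transcripts were normalised to gapA. Fold change is relative to time-matched medium-only cultures.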

Test [4] has as its system Bacillus subtilis. Description: Antibacterial activity against Bacillus subtilis assessed as growth inhibition at 100 umol/L after 8 hrs by ELISA plate reader analysis relative to control. Format: functional. The following applies: read-out: GI. The gist of the method:
as §1

In test [5] the test system is Escherichia coli. Kind of test: Downregulation of cysB gene expression in Escherichia coli at 50 umol/L after 8 hrs by real-time RT-PCR analysis relative to control. The format is functional, organism-based. In outline: as §3
A general note: Quantitative PCR measures a nucleic acid by following its amplification.

For test [6], the system named is Escherichia coli. Kind of test: Downregulation of tsh gene expression in Escherichia coli at 50 umol/L after 8 hrs by semi-quantitative RT-PCR analysis relative to control. The format is functional, organism-based. In outline:
as §3

In test [7] the test system is Escherichia coli. Description: Downregulation of cysB gene expression in Escherichia coli at 50 umol/L after 8 hrs by semi-quantitative RT-PCR analysis relative to control. Format: functional, organism-based. In outline: as §3
Test [8] deals with Escherichia coli. Description: Downregulation of tsh gene expression in Escherichia coli at 50 umol/L after 8 hrs by real-time RT-PCR analysis relative to control. The format is functional, organism-based. The gist of the method: as §3
Test [9] deals with Escherichia coli. Kind of test: Downregulation of IroD gene expression in Escherichia coli at 50 umol/L after 8 hrs by real-time RT-PCR analysis relative to control. Format: functional, organism-based. The gist of the method:
as §3

Test [10] relates to Bacillus subtilis. Description: Downregulation of yqhB gene expression in Bacillus subtilis at 50 umol/L after 8 hrs by semi-quantitative RT-PCR analysis relative to control. The format is functional, organism-based. The gist of the method: (§4)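 B. subtilis ATCC 6051 at 2×10^7 CFU/mL in LB was exposed to 50 µmol/L compound, or LB alone, for 8 h at 37 °C. Total RNA was analysed by TaqMan real-time RT-PCR or semi-quantitative RT-PCR, normalised to 16sRNA. Fold change is versus time-matched medium-only cultures, with data pooled from three experiments.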

The test system of test [11] is Bacillus subtilis. Kind of test: Downregulation of yhdT gene expression in Bacillus subtilis at 50 umol/L after 8 hrs by semi-quantitative RT-PCR analysis relative to control. The format is functional, organism-based. In outline:
as §4

Test [12] has as its system Bacillus subtilis. Kind of test: Antibacterial activity against Bacillus subtilis assessed as lowest concentration required to reduce growth by 1% after 8 hrs by ELISA plate reader analysis relative to control. Format: functional. In outline:
as §2

The subject of test [13] is Bacillus subtilis. Description: Downregulation of yhdT gene expression in Bacillus subtilis at 50 umol/L after 8 hrs by real-time RT-PCR analysis relative to control. The format is functional, organism-based. In outline: as §4
In test [14] the test system is Bacillus subtilis. Kind of test: Downregulation of yhdP gene expression in Bacillus subtilis at 50 umol/L after 8 hrs by semi-quantitative RT-PCR analysis relative to control. The format is functional, organism-based. The gist of the method:
as §4

In test [15] the test system is Bacillus subtilis. Kind of test: Downregulation of yqhB gene expression in Bacillus subtilis at 50 umol/L after 8 hrs by real-time RT-PCR analysis relative to control. Format: functional, organism-based. In outline:
as §4

For test [16], the system named is Bacillus subtilis. Description: Downregulation of yugS gene expression in Bacillus subtilis at 50 umol/L after 8 hrs by semi-quantitative RT-PCR analysis relative to control. The format is functional, organism-based. In outline:
as §4

Test [17] has as its system Bacillus subtilis. Description: Downregulation of yqhC gene expression in Bacillus subtilis at 50 umol/L after 8 hrs by semi-quantitative RT-PCR analysis relative to control. Format: functional, organism-based. In outline:
as §4

For test [18], the system named is Bacillus subtilis. Kind of test: Downregulation of yugS gene expression in Bacillus subtilis at 50 umol/L after 8 hrs by real-time RT-PCR analysis relative to control. The format is functional, organism-based. In outline:
as §4

The test system of test [19] is Bacillus subtilis. Description: Downregulation of yqhC gene expression in Bacillus subtilis at 50 umol/L after 8 hrs by real-time RT-PCR analysis relative to control. Format: functional, organism-based. In outline:
as §4

Test [20] deals with Bacillus subtilis. Kind of test: Downregulation of yhdP gene expression in Bacillus subtilis at 50 umol/L after 8 hrs by real-time RT-PCR analysis relative to control. The format is functional, organism-based. In outline:
as §4

For test [21], the system named is Escherichia coli. Kind of test: Downregulation of acrA gene expression in Escherichia coli at 50 umol/L after 8 hrs by real-time RT-PCR analysis relative to control. The format is functional, organism-based. The gist of the method: as §3
In test [22] the test system is Escherichia coli. Kind of test: Downregulation of acrA gene expression in Escherichia coli at 50 umol/L after 8 hrs by semi-quantitative RT-PCR analysis relative to control. The format is functional, organism-based. In outline: as §3

Turning to `CC1(C)S[C@@H]2[C@H](NC(=O)[C@H](N)c3ccccc3)C(=O)N2[C@H]1C(=O)O` [AMPICILLIN], the inhibition of growth at 100 µM in the test on Escherichia coli [1] was found to be 99.3%. Also, the MBC in the test on Escherichia coli [2] is 1.8 µM (≈ 0.629 µg/mL).
Regarding `O=C(N/N=C/c1ccccc1O)c1ccccc1O`, in the test on Escherichia coli [1], the inhibition of growth at 100 µM was found to be 11.8%.
Regarding `O=C(O)[C@H](Cc1ccc(O)cc1)/N=C/c1ccccc1O`, the result in the test with Escherichia coli [3], in the test on Escherichia coli [5], in the test on Escherichia coli [6], in the test with Escherichia coli [7], in the test with Escherichia coli [8] and in the test with Escherichia coli [9] was Active. For the same compound, the inhibition of growth at 100 µM with Escherichia coli [1] was determined as 96%; in the test with Bacillus subtilis [4] it was 4.38%. Besides, the MBC in the test on Escherichia coli [2] stood at 1.6 µM (≈ 0.456 µg/mL).
Regarding `O=C(COc1ccc(Cl)cc1)N/N=C/c1cc(Cl)ccc1O`, the figures for the inhibition of growth at 100 µM with Escherichia coli [1] and in the test on Bacillus subtilis [4] were 3.08% and 83.2%, respectively. For the same compound, the result in the test on Bacillus subtilis [10], with Bacillus subtilis [11], in the test with Bacillus subtilis [13], with Bacillus subtilis [14], with Bacillus subtilis [15] and in the test with Bacillus subtilis [16] was Active. Further, the outcome in the test with Bacillus subtilis [17], with Bacillus subtilis [18], with Bacillus subtilis [19] and in the test with Bacillus subtilis [20] was Active. In addition, the MBC with Bacillus subtilis [12] turned out to be 10.8 µM (≈ 3.66 µg/mL).
Regarding `O=C(O)[C@H](Cc1ccccc1)/N=C/c1ccccc1O`, the inhibition of growth at 100 µM in the test with Escherichia coli [1] turned out to be 22.7%.
Regarding `COc1ccc(CC(=O)N/N=C/c2cc(Br)ccc2O)cc1`, in the test on Bacillus subtilis [4], the inhibition of growth at 100 µM was 1.01%.
In the case of `O=C(N/N=C/c1ccccc1O)c1ccncc1` [SALINAZID], the inhibition of growth at 100 µM with Escherichia coli [1] was determined as 6.81%.
As for `O=C(COc1ccc(Cl)cc1)N/N=C/c1cc(Br)ccc1O`, the outcome with Escherichia coli [3], in the test with Escherichia coli [21], with Escherichia coli [22], with Escherichia coli [5], in the test with Escherichia coli [6] and in the test with Escherichia coli [7] was Active. Moreover, the outcome in the test with Escherichia coli [8] and in the test with Escherichia coli [9] was Active. For the same compound, the inhibition of growth at 100 µM came to 73.2% with Escherichia coli [1] and 15.9% in the test with Bacillus subtilis [4]. Moreover, the MBC with Escherichia coli [2] stood at 18.4 µM (≈ 7.06 µg/mL).
For the compound `CC(C)(C)c1cc(/C=N/NC(=O)COc2ccc(Cl)cc2)c(O)c(C(C)(C)C)c1`, the inhibition of growth at 100 µM is 10.5% in the test on Escherichia coli [1] and 19.7% with Bacillus subtilis [4].

Usually MBC stands for the lowest tested concentration that kills the bacteria rather than only halting them.
